A number with no mark means an inactive call. Results filed as inconclusive are left out. The source made the active and inactive calls.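 How the source made its calls, unless noted: active means viability increase at or above a cutoff of the median across tested compounds plus 3 SD (cut at about 8.5% in these data, passing the limit was not always enough); inconclusive means some gains above the cutoff, reason not given; inactive means the rest.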
Key:
[1] = S. cerevisiae growth inhibition in permissive medium (OD615), pilot counter-assay for S. cerevisiae lifespan shortening project, permissive growth control (AID 705;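 active means growth inhibition above 25% in both replicates, a cutoff set 3 SD above the mean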); settings: OD615, 24 h, at 10 µM, active compounds read high
Summary of the method: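 System: S. cerevisiae with engineered DeaD lifespan system. Medium: SC raffinose/galactose permissive medium. Doses: single compound dose of 10 µM, 0.25% DMSO final. Schedule: 24 h exposure, 30 °C. Measured by: OD615 turbidity read. Read-out: growth inhibition.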

[2] = S. cerevisiae growth inhibition in restrictive medium, OD615, pilot screen, restrictive growth control, yeast lifespan reduction project (AID 706;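 active means growth inhibition above a set limit, 3 SD over mean compound inhibition, in both replicates, cut at about 43% in these data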;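 further: modified DeaD lifespan yeast strain shifted to restrictive glucose medium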); settings: OD615, 48 h, at 10 µM, active compounds read high
Summary of the method: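 Assay system – genetically modified Saccharomyces cerevisiae, DeaD replicative lifespan assay strain · Medium – CSMM-D glucose medium · Doses – 10 µM compound, 0.25% DMSO · Times – 4 h pre-incubation, 48 h exposure at 30 °C · Signal – optical density at 615 nm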

[3] = doxorubicin toxicity protection in MRP-1 cells – H69AR cells, CellTiter-Glo, duplicate, MRP-1 activator project, pilot screen (AID 807); settings: H69AR viability with doxorubicin, CellTiter-Glo luminescence; at 10 µM; active compounds read high;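 further: compound pretreatment 18-22 h then 72 h combined with doxorubicin; 0% = doxorubicin alone and 100% = vehicle without doxorubicin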
[4] = viability of HCT116 without oncogenic beta-catenin – human colon tumor cells, pilot screen (AID 823;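 active means cell viability at or below a set limit in both duplicate runs, the limit being the all-compound median minus 4 SD, cut at about 23% in these data, passing the limit was not always enough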;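 further: 0% = wells killed by 20 µM Hyamine and 100% = untreated DMSO cell wells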); settings: HCT116 beta-catenin knockout viability, CellTiter-Glo, 60 h; at 10 µM; active compounds read low
[5] = viability of PTEN-null HCT116 cells – cell-based, HCT116 clonal line, CellTiter-Glo, pilot screen (AID 824;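 active means viability at or below 27.92% in each of two runs, the all-compound median minus 4 SD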;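 further: 0% = 20 µM Hyamine control and 100% = vehicle cell control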); settings: HCT116 PTEN-deleted viability, 60 h, at 10 µM, active compounds read low
[6] = RAM pathway blockade in budding yeast – dse1pr::URA3 reporter, 5-FOA selection, pilot screen (AID 869;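 active means inhibition over a set limit, the all-compound mean plus 3 SD, in both replicate runs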;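 further: 0% = DMSO wells with no growth and 100% = 10 µM 1-NA-PP1 with full growth; RAM network block rescues cells from 5-FOA so hits raise OD615 growth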); settings: S. cerevisiae dse1pr::URA3 5-FOA growth, OD615, 2 d; at 10 µM; active compounds read high; strain carries analog-sensitive mutant Cbk1 kinase
[7] = RAM signaling pathway blockade in yeast – S. cerevisiae, Pdr1DBD-CYC8 efflux-inhibited sensitized strain, primary screen (AID 1298;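 active means RAM network inhibition above 8.4% in each of two replicates, 3 SD over the compound average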;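 further: 0% = DMSO untreated cells without growth and 100% = 10 µM 1-NA-PP1 full growth; higher means more yeast growth rescued from 5-FOA killing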); settings: S. cerevisiae cbk1-as DSE1-URA3 strain, 5-FOA growth OD615, 2 d; at 50 µM; active compounds read high

Row | SMILES | growth inhibition [1] [%] | growth inhibition [2] [%] | viability increase [3] [%] | viability [4] | viability [5] | inhibition [6] [%] | RAM network inhibition [7] [%]
1 | NS(=O)(=O)c1ccc(S(=O)(=O)NCCc2ccccc2)cc1 | -4.76 | 8.78 | 0.73 | 93.3% | 94.9% | 1 | 3.88
2 | O=C(Nc1ccccc1)OCC1CCCN2CCCCC12 (stereo not drawn) | -12.9 | -13.1 | -0.94 | 95.7% | 97.4% | 0.69 | 3.65
3 | Cc1ccc2oc(=O)c3cnn(CC(=O)N4CCCCCC4)c3c2c1 | -11 | -0.055 | -3.69 | 82.8% | 89.1% | 1.46 | 2.05
4 | O=S(=O)(c1ccc(Oc2ccc(S(=O)(=O)N3CCOCC3)cc2)cc1)N1CCOCC1 | -21.5 | -21.2 | -1.32 | 82.7% | 87.6% | 4.01 | 4.04
5 | CCOc1ccccc1N1CCN(S(=O)(=O)CC)CC1 | -0.885 | 4.05 | -1.83 | 94.9% | 97.6% | 0.455 | 6.05
6 | O=c1cc(CO)oc(C(Nc2ccccn2)c2ccccc2F)c1O (stereo not drawn) | -10.6 | -4.86 | -5.64 | 106% | 93.3% | 0.95 | 2.91
7 | S=c1nc(-c2ccccc2)n(CCCn2ccnc2)c2c1CCCC2 | -6.46 | -0.21 | 0.85 | 102% | 95.6% | 2.03 | -0.69
8 | Cn1nc(-c2ccc(Cl)cc2)c2cc(C(=O)N3CCN(C(=O)c4ccco4)CC3)sc21 | 5.26 | 15.6 | -6.46 | 66.6% | 66.2% | 0.755 | 4.92
9 | Cc1ccccc1C(=O)Nc1ccc2nc3n(c(=O)c2c1)CCC3 | -2.17 | 0.31 | 0.79 | 106% | 104% | 0.085 | 4.34
10 | COc1cccc(-n2c(=O)[nH]cc(C(=O)Nc3ccc(NC(C)=O)cc3)c2=O)c1 | -13.3 | 4 | 0.63 | 106% | 96.6% | 3.3 | 4.32
11 | COc1ccccc1NC(=O)CSc1nnc(Cn2c(=O)sc3ccccc32)n1C | -3.61 | 5.22 | -4.11 | 100% | 87.9% | 2.21 | 4.37
12 | c1ccc2c(c1)CCN(c1nc3ccccc3n3cnnc13)C2 | -1.93 | 10.2 | -8.63 | 65.1% | 68.9% | 0.5 | -0.31
13 | COc1ccccc1-c1c(C)nn2c(N3CCCCCC3)cc(C)nc12 | -5.18 | -3.49 | -7.77 | 6.78% (active) | 7.98% (active) | 1.42 | -0.76
14 | O=C(O)c1ccc(NC(=O)C2C3CCC(C3)C2C(=O)O)cc1 (stereo not drawn) | 7 | -0.915 | -0.12 | 101% | 98.8% | 0.345 | 0.46
15 | CCOC(=O)N1CCc2c(sc(NC(C)=O)c2C(N)=O)C1 | -5.06 | -16.1 | -1.9 | 103% | 99.3% | 1.6 | 0.58
16 | CC1(C(=O)NC2CCCCC2)CCC(=O)N1Cc1cccnc1 (stereo not drawn) | -8.59 | -7.4 | -0.54 | 102% | 104% | 0.95 | 0.89
17 | CCOc1ccc(CCNC(=O)c2oc3c(c2C)-c2[nH]ncc2CC3)cc1OCC | -11.9 | -11.6 | -2.93 | 105% | 92.7% | 1.57 | 9.8
18 | CCCn1c(CCC(=O)O)ccc1-c1cccs1 | 5.45 | 7.04 | -2.75 | 93.4% | 102% | 0.78 | -0.03
19 | CCCn1c(CCNC(=O)c2cccs2)nc2ccccc21 | -1.19 | 4.79 | -0.97 | 94.9% | 91.5% | 1.37 | 4.94
20 | COC(=O)c1cc(NC2c3ccccc3C(=O)N2c2ccc(Cl)cn2)cc(C(=O)OC)c1 (stereo not drawn) | -20.1 | -16.2 | 0.19 | 71.2% | 64.4% | 1.5 | 4.41
21 | CCOc1cc(CN2CCSCC2)ccc1O | -8.12 | -9.94 | 0.51 | 97% | 101% | 0.825 | 4.67
22 | CCOc1cc(C(=O)Nc2nnc(C)s2)cc(OCC)c1OCC | -0.31 | 0.555 | -4.22 | 108% | 97.7% | 0.43 | 0.63
23 | Cc1cccn2c(=O)c3cc(C(=O)NC4CCS(=O)(=O)C4)sc3nc12 (stereo not drawn) | -6 | 1.39 | -2.99 | 101% | 97.2% | 2.06 | 0.09
24 | O=C(CN1CCN(C(=O)c2ccco2)CC1)Nc1ccccc1-c1ccccc1 | 6.65 | 6.94 | -2.16 | 91% | 86.1% | 1.32 | 3.75
25 | N#CC1=C(N)C(C#N)(C#N)C2(C(=O)Nc3ccccc32)C2CCCC=C12 (stereo not drawn) | 5.05 | -12.2 | -4.96 | 91.5% | 82.6% | 0.71 | 0.83

Row | SMILES | growth inhibition [1] [%] | growth inhibition [2] [%] | viability increase [3] [%] | viability [4] | viability [5] | inhibition [6] [%] | RAM network inhibition [7] [%]
26 | COc1ccc(NC(=O)[C@H](CCS(C)(=O)=O)N2Cc3ccccc3C2=O)c(OC)c1 | -0.525 | -0.57 | 0.69 | 104% | 100% | 2.29 | 1.93
27 | Cc1cc(Nc2ccc(F)cc2C)n2ncnc2n1 | -3.29 | -0.445 | 0.05 | 108% | 101% | 1.8 | 5.54
28 | O=S(=O)(NCCCN1CCN(c2ccccc2F)CC1)c1cccc2cccnc12 | -1.96 | 6.3 | -2.92 | 77.9% | 77.4% | 0.97 | 5.43
29 | O=C(Cn1cnc2c(nnn2-c2ccccc2)c1=O)N1CCOCC1 | -5.42 | -7.92 | 0.78 | 104% | 104% | -0.26 | 0.26
30 | Cc1ccc(-n2c3c(cc(C(=O)NCc4ccco4)c2=O)C(=O)CC(C)(C)C3)cc1 | -5.76 | -4.77 | -5.37 | 83% | 85.6% | -0.235 | 3.42
31 | COc1ccc(N2C(=O)C3CCCN3C2c2cc(OC)c(OC)cc2OC)cc1 (stereo not drawn) | 8.35 | 5.12 | -3.74 | 102% | 90.4% | 0.47 | 7.38
32 | CCCCOC(=O)Nc1nc(CC(=O)OCC)cs1 | -1.73 | -4.89 | 1.05 | 92.2% | 95.7% | -0.45 | 1.89
33 | CCOC(=O)C1=C(C)Nc2nc(SCc3cccnc3)nn2C1c1ccc(OC)cc1 (stereo not drawn) | -6.41 | 2.46 | -2.64 | 98.7% | 89% | 0.58 | 4.49
34 | O=C(O)c1cc(S(=O)(=O)N2CCCCCC2)c(Cl)cc1Cl | -2.36 | -0.81 | -0.57 | 90.4% | 101% | 1.18 | 6.2
35 | O=C(C1CCC(Cn2c(=O)[nH]c3ccccc3c2=O)CC1)N1CCN(c2ccccc2)CC1 (stereo not drawn) | -14.3 | -1.08 | 2.93 | 82.6% | 67.6% | 1.81 | 6.69
36 | CCN(CC)S(=O)(=O)c1ccc(Cl)c(C(=O)NC2CCCC2)c1 | -6.5 | -7.35 | 0.17 | 92.9% | 97.1% | 0.145 | 3.38
37 | CCSc1nnc(Cn2c(=O)sc3ccccc32)n1-c1ccc(OC)cc1 | -4.46 | 30.7 | -1.8 | 92.1% | 86.5% | -0.94 | 9.11
38 | COc1ccc(C2C(C(=O)Nc3cccc(C)n3)c3ccccc3C(=O)N2C)cc1 (stereo not drawn) | -11.3 | -6.23 | -0.69 | 101% | 93.9% | 1.39 | 2.93
39 | O=C(CCc1ccccc1)Nc1nnc(-c2cccs2)o1 | -12.3 | -2.62 | -4.02 | 103% | 97.3% | 1.6 | 3.35
40 | Cn1c(NC(=O)c2ccccc2C(F)(F)F)cc(=O)n(C)c1=O | -16.9 | -8.93 | -2.06 | 95.3% | 90.7% | 0.785 | -1.32
41 | CCOC(=O)N1CCC(Nc2c(OCC)c(=O)c2=O)CC1 | -10.2 | 10.1 | -0.57 | 102% | 96.4% | 1.31 | 5.22
42 | CC(Oc1ccc(Cl)cc1Cl)C(=O)NCCCN(C)C (stereo not drawn) | -0.77 | 4.78 | -2.25 | 99.6% | 100% | 1.79 | 0.78
43 | CCN(CC)c1ccc(NC(=O)CSc2nc(C)cc(=O)[nH]2)cc1 | -5.01 | 1.71 | -0.69 | 95.7% | 95.4% | 0.125 | 5.74
44 | COc1ccc(OCC(=O)Nc2cc(-c3nn4c(C)nnc4s3)ccc2C)cc1 | 0.16 | 0.525 | -1.72 | 106% | 94% | 0.755 | 5.36
45 | Cc1cc(N2CCCc3ccccc32)n2ncnc2n1 | -2.53 | -1.67 | -1.21 | 97.9% | 105% | 0.97 | 0.93
46 | Cn1c(SCC(=O)Nc2cc(=O)n(C)c(=O)n2C)nnc1C12CC3CC(CC(C3)C1)C2 | 2.36 | 12.8 | -4.43 | 88.8% | 92.7% | 2.03 | 3.38
47 | O=C(CSCC(=O)N1CCOCC1)Nc1nc(-c2ccc3c(c2)OCO3)cs1 | -15 | -3.92 | -3.99 | 100% | 97.3% | 0.47 | 6.38
48 | COc1ccc(-n2c(Cc3cc(=O)[nH]c(=O)[nH]3)nnc2SCC(=O)NC2CCCC2)cc1 | -0.575 | 2.41 | 1.47 | 104% | 107% | 0.535 | 3.15
49 | COc1ccc(Cn2c(=O)[nH]c3cc(C(=O)NCCCN4CCCC4=O)ccc3c2=O)cc1 | -17.7 | -12.3 | 0.19 | 91.6% | 90.4% | 0.92 | 1.36
